Test results as given in ChEMBL document CHEMBL4425130, “Macrocyclic Prodrugs of a Selective Nonpeptidic Direct Thrombin Inhibitor Display High Permeability, Efficient Bioconversion but Low Bioavailability” (J Med Chem, 2016).
pIC50, pKi: −log10 of the molar value.

How the values were obtained:
[1] = Intrinsic clearance in Sprague-Dawley rat liver microsomes at 1 umol/L after 7 to 30 mins by LC-MS/MS method; type: ADME, Microsome; details: read-out: CLH
[2] = biological target: Cytochrome P450 3A4 (Homo sapiens, UniProt P08684); assay: Inhibition of human CYP3A4; type: ADME
[3] = system: Plasma; assay: Anticoagulant activity in human citrated plasma assessed as concentration required to double activated partial thromboplastin time after 3 mins by coagulation analyser; type: functional, cell-free; details: 0.05 h
[4] = species on record: Rattus norvegicus; assay: Antithrombotic activity in rat caval vein thrombosis model assessed as prevention of venous thrombosis; type: functional, organism-based
[5] = biological target: Prothrombin (Homo sapiens, UniProt P00734); assay: Inhibition of human alpha-thrombin using S-2366 as substrate after 40 mins
[6] = biological target: Serine protease 1 (Homo sapiens, UniProt P07477); assay: Inhibition of human trypsin 1 using S-2222 as substrate preincubated for 300 secs followed by substrate addition measured after 40 mins
Method in brief: (§1)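 Human proteases assayed at one substrate concentration with ten inhibitor concentrations at 37 °C, ≤1.3% DMSO, in an enzyme-specific Tris-HCl pH 7.4 buffer. Enzyme and inhibitor preincubated 300 s, then substrate added; absorbance read at 405 nm after 40 min. IC50 converted to Ki by IC50 = Ki(1+S/KM), using KM measured under assay conditions.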

[7] = Inhibition of human tissue factor/F7a using spectrozyme as substrate preincubated for 300 secs followed by substrate addition measured after 40 mins; method in brief: as §1
[8] = biological target: Coagulation factor IX (Homo sapiens, UniProt P00740); assay: Inhibition of human F9a using pefachrome F9a as substrate preincubated for 300 secs followed by substrate addition measured after 40 mins
[9] = biological target: Coagulation factor X (Homo sapiens, UniProt P00742); assay: Inhibition of human F10a using S-2765 as substrate preincubated for 300 secs followed by substrate addition measured after 40 mins; method in brief: as §1
[10] = biological target: Coagulation factor XI (Homo sapiens, UniProt P03951); assay: Inhibition of human F11a using S-2366 as substrate preincubated for 300 secs followed by substrate addition measured after 40 mins; method in brief: as §1
[11] = biological target: Plasminogen (Homo sapiens, UniProt P00747); assay: Inhibition of human plasmin using S-2366 as substrate preincubated for 300 secs followed by substrate addition measured after 40 mins; method in brief: as §1
[12] = biological target: Thrombin & trypsin (Homo sapiens) (UniProt P00734+P07477+P07478+P35030); assay: Selectivity ratio of Ki for human trypsin 1 to Ki for human alpha-thrombin; type: protein assay
[13] = species on record: Homo sapiens; assay: Selectivity ratio of Ki for human tissue factor/F7a to Ki for human alpha-thrombin
[14] = species on record: Homo sapiens; assay: Selectivity ratio of Ki for human F9a to Ki for human alpha-thrombin
[15] = species on record: Homo sapiens; assay: Selectivity ratio of Ki for human F10a to Ki for human alpha-thrombin
[16] = species on record: Homo sapiens; assay: Selectivity ratio of Ki for human F11a to Ki for human alpha-thrombin
[17] = species on record: Homo sapiens; assay: Selectivity ratio of Ki for human plasmin to Ki for human alpha-thrombin
[18] = Solubility of the compound in phosphate buffer at pH 7.4 at 25 degC after 24 hrs by ultraperformance LC/MS/MS method
[19] = Apparent permeability across apical to basolateral side in human Caco2 cells at 10 uM after 45 to 120 mins by ultraperformance LC/MS/MS method; details: Caco-2
[20] = Efflux ratio of apparent permeability across basolateral to apical over apical to basolateral side in human Caco2 cells at 10 uM after 45 to 120 mins by ultraperformance LC/MS/MS method; details: Caco-2
[21] = Drug level in human hepatocytes treated with 25-Chloro-18-methyl-13,14,17,20,22,23-hexahydro-1H,7H-15,19-methano-8,12-(metheno)-4,6,2,14,15,22-benzodioxatetraazacyclopentacosine-3,7,21,28(1H,16H)-tetrone assessed as esterase-mediated compound formation at 4 uM after 40 mins by ultraperformance liquid chromatographic method; type: ADME, cell-based; details: isolated protein
Method in brief: (§2)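 Cryopreserved human hepatocytes at 10^6 viable cells/mL, thawed and pre-warmed 10 min at 37 °C. Compound added from CH3CN stock at 4 µM final. Incubated 40 min, then quenched in cold CH3CN, with compound-free incubations as blanks. Metabolites assigned by LC-MS product ion spectra.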

[22] = Drug level in human hepatocytes treated with 25-Chloro-5,18-dimethyl-13,14,17,20,22,23-hexahydro-1H,7H-15,19-methano-8,12-(metheno)-4,6,2,14,15,22-benzodioxatetraazacyclopentacosine-3,7,21,28(2H,16H)-tetrone assessed as esterase-mediated compound formation at 4 uM after 40 mins by ultraperformance liquid chromatographic method; type: ADME, cell-based; details: isolated protein; method in brief: as §2
[23] = Drug level in rat hepatocytes treated with 25-Chloro-5,18-dimethyl-13,14,17,20,22,23-hexahydro-1H,7H-15,19-methano-8,12-(metheno)-4,6,2,14,15,22-benzodioxatetraazacyclopentacosine-3,7,21,28(2H,16H)-tetrone assessed as esterase-mediated compound formation at 4 uM after 40 mins by ultraperformance liquid chromatographic method; type: ADME, cell-based; details: isolated protein
[24] = Drug level in human liver microsomes treated with treated with 25-Chloro-18-methyl-13,14,17,20,22,23-hexahydro-1H,7H-15,19-methano-8,12-(metheno)-4,6,2,14,15,22-benzodioxatetraazacyclopentacosine-3,7,21,28(1H,16H)-tetrone in presence of NADPH; type: ADME, Microsome
[25] = Drug level in human liver microsomes treated with treated with 25-Chloro-18-methyl-13,14,17,20,22,23-hexahydro-1H,7H-15,19-methano-8,12-(metheno)-4,6,2,14,15,22-benzodioxatetraazacyclopentacosine-3,7,21,28(1H,16H)-tetrone in absence of NADPH; type: ADME, Microsome
[26] = Drug level in human liver microsomes treated with treated with 25-Chloro-5,18-dimethyl-13,14,17,20,22,23-hexahydro-1H,7H-15,19-methano-8,12-(metheno)-4,6,2,14,15,22-benzodioxatetraazacyclopentacosine-3,7,21,28(2H,16H)-tetrone in presence of NADPH; type: ADME, Microsome
[27] = Drug level in human liver microsomes treated with treated with 25-Chloro-5,18-dimethyl-13,14,17,20,22,23-hexahydro-1H,7H-15,19-methano-8,12-(metheno)-4,6,2,14,15,22-benzodioxatetraazacyclopentacosine-3,7,21,28(2H,16H)-tetrone in absence of NADPH; type: ADME, Microsome
[28] = Clearance in Han Wistar rat at 0.5 umol/kg, iv by LC-MS/MS method; type: ADME, organism-based; details: in vivo
Method in brief: (§3)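 Male Han Wistar rats, cannulated in the carotid artery for sampling and the jugular vein for i.v. dosing, one week before the study (two days before for intraduodenal dosing). Single doses: 0.5 µmol/kg i.v., or 1 µmol/kg by gavage or intraduodenally. Vehicles were 5% mannitol in water or DMA:TEG:water (1:1:1). Plasma sampled up to 24 h and analysed by LC-MS/MS. Non-compartmental analysis; means of n=3, with F from mean AUCinf.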

[29] = Volume of distribution at steady state in Han Wistar rat at 0.5 umol/kg, iv by LC-MS/MS method; type: ADME, organism-based; details: in vivo, read-out: Vdss; method in brief: as §3
[30] = Apparent terminal half life in Han Wistar rat at 0.5 umol/kg, iv by LC-MS/MS method; type: ADME, organism-based; details: in vivo, read-out: betat1/2(app) (converted); method in brief: as §3
[31] = AUCinfinity in Han Wistar rat at 0.5 umol/kg, iv by LC-MS/MS method; type: ADME, organism-based; parameters: dose 0.5 umol/kg, time infinity, route intravenous; details: in vivo; method in brief: as §3
[32] = Apparent terminal half life in Han Wistar rat at 1 umol/kg, po administered via gavage by LC-MS/MS method; type: ADME, organism-based; details: in vivo, read-out: betat1/2(app) (converted); method in brief: as §3
[33] = AUCinfinity in Han Wistar rat at 1 umol/kg, po administered via gavage by LC-MS/MS method; type: ADME, organism-based; parameters: dose 1 umol/kg, time infinity, route oral; details: in vivo; method in brief: as §3
[34] = Oral bioavailability in Han Wistar rat at 1 umol/kg administered via gavage by LC-MS/MS method; type: ADME, organism-based; details: in vivo; method in brief: as §3
[35] = Cmax in Han Wistar rat at 1 umol/kg, po administered via gavage by LC-MS/MS method; type: ADME, organism-based; parameters: dose 1 umol/kg, route oral; details: in vivo; method in brief: as §3
[36] = rat, isolated protein, 40 min, 4 µM
[37] = physchem; details: 1-octanol/phosphate buffer, pH 7.4

Cytochrome P450 3A4, sequence (P08684 whole entry): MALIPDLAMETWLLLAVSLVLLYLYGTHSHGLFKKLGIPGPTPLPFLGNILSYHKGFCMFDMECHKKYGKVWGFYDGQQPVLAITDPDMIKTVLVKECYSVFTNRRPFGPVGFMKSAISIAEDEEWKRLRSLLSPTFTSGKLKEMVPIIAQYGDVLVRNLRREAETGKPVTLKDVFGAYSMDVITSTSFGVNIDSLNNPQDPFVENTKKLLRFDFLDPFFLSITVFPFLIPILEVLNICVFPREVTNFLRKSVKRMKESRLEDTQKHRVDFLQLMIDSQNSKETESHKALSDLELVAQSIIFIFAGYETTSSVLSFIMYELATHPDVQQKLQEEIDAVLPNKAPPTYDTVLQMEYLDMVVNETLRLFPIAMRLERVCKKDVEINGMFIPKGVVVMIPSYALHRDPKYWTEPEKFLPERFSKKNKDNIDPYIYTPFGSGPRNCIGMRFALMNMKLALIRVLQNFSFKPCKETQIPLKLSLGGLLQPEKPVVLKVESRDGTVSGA
Plasminogen, sequence (P00747 97-580 limits assumed): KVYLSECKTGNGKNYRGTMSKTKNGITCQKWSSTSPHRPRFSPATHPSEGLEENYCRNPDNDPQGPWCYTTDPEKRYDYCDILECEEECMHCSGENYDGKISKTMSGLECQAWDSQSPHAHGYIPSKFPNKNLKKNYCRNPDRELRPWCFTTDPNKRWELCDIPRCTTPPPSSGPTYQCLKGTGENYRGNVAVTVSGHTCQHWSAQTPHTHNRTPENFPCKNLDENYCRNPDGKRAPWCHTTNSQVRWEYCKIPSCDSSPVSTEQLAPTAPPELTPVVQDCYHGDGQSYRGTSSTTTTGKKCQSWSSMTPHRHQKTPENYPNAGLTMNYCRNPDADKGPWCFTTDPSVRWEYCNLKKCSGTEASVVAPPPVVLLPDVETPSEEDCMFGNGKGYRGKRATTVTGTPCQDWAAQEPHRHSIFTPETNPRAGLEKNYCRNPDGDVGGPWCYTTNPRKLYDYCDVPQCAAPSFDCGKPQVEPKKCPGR
Plasminogen, sequence (P00747 581-810 limits assumed): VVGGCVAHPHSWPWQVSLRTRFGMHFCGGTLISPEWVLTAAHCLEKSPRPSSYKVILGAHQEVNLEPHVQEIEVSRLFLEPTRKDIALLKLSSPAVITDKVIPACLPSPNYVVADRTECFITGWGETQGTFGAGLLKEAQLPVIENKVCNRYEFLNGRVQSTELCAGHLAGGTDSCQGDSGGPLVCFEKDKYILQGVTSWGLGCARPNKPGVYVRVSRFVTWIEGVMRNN
Serine protease 1, sequence (P07477 whole entry): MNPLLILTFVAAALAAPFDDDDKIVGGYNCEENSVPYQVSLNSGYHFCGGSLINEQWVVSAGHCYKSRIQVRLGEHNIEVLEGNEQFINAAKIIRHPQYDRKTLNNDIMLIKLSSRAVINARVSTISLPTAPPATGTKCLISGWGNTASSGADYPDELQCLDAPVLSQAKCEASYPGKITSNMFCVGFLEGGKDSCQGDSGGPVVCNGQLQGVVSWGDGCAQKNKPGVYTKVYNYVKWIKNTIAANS
Coagulation factor IX, sequence (P00740 47-191 limits assumed): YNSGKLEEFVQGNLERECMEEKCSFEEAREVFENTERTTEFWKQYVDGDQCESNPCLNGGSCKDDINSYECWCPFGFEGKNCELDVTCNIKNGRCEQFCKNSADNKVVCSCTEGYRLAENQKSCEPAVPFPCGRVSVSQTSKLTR
Coagulation factor IX, sequence (P00740 227-461 limits assumed): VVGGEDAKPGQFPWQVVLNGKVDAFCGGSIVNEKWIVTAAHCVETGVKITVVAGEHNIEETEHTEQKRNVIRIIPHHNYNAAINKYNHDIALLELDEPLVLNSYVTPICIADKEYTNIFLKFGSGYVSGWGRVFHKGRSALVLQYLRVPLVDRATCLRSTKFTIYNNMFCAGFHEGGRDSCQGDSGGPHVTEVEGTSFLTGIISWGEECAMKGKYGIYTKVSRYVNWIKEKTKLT
Coagulation factor X, sequence (P00742 41-179 limits assumed): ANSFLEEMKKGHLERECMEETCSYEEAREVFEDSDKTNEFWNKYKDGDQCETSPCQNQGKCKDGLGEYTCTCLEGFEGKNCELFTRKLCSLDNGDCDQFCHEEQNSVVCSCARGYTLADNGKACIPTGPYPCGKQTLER
Coagulation factor X, sequence (P00742 235-488 limits assumed): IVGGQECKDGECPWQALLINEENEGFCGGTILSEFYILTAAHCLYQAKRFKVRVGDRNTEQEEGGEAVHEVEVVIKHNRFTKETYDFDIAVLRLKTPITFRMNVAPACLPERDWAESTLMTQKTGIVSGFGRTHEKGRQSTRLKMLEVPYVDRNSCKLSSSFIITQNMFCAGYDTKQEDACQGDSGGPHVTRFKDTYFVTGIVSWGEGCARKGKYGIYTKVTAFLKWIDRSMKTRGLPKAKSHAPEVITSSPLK
Coagulation factor XI, sequence (P03951 19-387 limits assumed): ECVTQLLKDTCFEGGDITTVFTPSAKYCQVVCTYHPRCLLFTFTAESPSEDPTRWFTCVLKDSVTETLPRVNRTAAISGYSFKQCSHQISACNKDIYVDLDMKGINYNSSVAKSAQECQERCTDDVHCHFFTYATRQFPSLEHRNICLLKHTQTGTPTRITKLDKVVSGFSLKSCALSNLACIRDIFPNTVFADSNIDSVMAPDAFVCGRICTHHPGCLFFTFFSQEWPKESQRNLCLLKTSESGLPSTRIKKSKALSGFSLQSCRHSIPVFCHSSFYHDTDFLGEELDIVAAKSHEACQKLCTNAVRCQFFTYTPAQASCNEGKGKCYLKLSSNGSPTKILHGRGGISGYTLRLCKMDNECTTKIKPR
Coagulation factor XI, sequence (P03951 388-625 limits assumed): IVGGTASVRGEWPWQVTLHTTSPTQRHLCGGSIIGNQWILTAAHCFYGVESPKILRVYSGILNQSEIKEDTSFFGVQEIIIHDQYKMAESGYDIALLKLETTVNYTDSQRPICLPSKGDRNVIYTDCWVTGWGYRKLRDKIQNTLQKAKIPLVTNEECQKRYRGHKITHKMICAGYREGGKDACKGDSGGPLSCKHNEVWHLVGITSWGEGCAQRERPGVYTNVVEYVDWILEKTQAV

CC1=C(CC(=O)NCc2cc(Cl)ccc2CN)C(=O)N(NCc2cccc(C(=O)O)c2)CC1
microsomal CLint at 1 µM [1]: < 15 µL/min/mg
pIC50 [2]: < 4.30
pIC50 [3]: 5.92
pIC50 [4]: 7.01
pKi [5]: 8.34
pKi [6]: < 5.27
pKi [7]: < 4.48
pKi [8]: < 4.54
pKi [9]: < 4.77
pKi [10]: < 4.72
pKi [11]: < 4.72
Ratio Ki [12]: > 1000
Ratio Ki [13]: > 1000
Ratio Ki [14]: > 1000
Ratio Ki [15]: > 1000
Ratio Ki [16]: > 1000
Ratio Ki [17]: > 1000
solubility at 24 h [18]: > 100 µM
Papp A→B at 10 µM [19]: 0.1 ×10⁻⁶ cm/s
efflux ratio at 10 µM [20]: 2.4
Drug metabolism [21]: Metabolite_Detected
Drug metabolism [22]: Metabolite_Detected
Drug metabolism [23]: Metabolite_Detected
Drug metabolism [24]: Metabolite_Detected
Drug metabolism [25]: Metabolite_Detected
Drug metabolism [26]: Metabolite_Detected
Drug metabolism [27]: Metabolite_Detected
clearance [28]: 32.4 mL/min/kg
Vd [29]: 0.23 L/kg
half-life [30]: 21 min
AUC(0-inf) [31]: 0.258 µM·h
half-life [32]: 33.6 min
AUC(0-inf) [33]: 0.0025 µM·h
bioavailability [34]: 0.5%
Cmax [35]: 4 nM
Drug metabolism [36]: Metabolite_Detected
logD at 3 h [37]: -0.5
